Screening results from PubChem.
Hits are enriched below; roughly 0.41% of the tested compounds scored in any of these assays.
Yeast superoxide – lowers age-related superoxide in aged yeast cells. superoxide response (% of plate mean), % at 10 µM. 330,000 tested, 0.18% active. S. cerevisiae aged cells, superoxide DHE fluorescence; hits give low values;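 active = superoxide response under a set limit, about three screen SD below normal, cut at about 65% in these data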;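 note: yeast aged for seven days with compound at 30 °C before DHE staining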
S1P3 antag – antagonists of human S1P3 receptor | AID 485 | inhibition, % at 4.98 µM | 170,000 tested, 0.27% active | CHO S1P3 NFAT-BLA reporter, FRET fluorescence, antagonist mode;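 active = inhibition above the plate cutoff, the mean inhibition of test wells on that plate plus 3 SD, cut at about 28% in these data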;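 note: cells challenged with S1P at its EC80 of 0.8 µM; blue over green emission ratio from cleaved BLA substrate after 4 h stimulation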
Target sequence (Q99500 whole entry, looked up): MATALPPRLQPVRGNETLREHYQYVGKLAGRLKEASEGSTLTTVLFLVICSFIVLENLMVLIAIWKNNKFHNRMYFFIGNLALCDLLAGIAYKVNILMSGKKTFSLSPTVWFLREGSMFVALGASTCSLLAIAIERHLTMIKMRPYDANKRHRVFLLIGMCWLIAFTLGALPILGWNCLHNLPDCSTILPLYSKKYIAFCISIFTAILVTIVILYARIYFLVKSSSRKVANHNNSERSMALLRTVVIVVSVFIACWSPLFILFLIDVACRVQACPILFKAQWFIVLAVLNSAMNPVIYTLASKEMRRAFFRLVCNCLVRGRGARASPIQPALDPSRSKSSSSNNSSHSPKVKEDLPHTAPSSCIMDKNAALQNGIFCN
T cell HTS – modulates CD8 T cell binding to vesicles; 2C CD8+ T cell-vesicle binding, flow cytometry; hits give low values; response (vesicle binding), % at 7 µM; 330,000 tested, 0.068% active; AID 2052;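 active = response, share of CD8 T cells binding vesicles, and their 90th percentile fluorescence all below set limits, cut at about 80% in these data, passing the limit was not always enough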;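 note: values below 100% mean blocked vesicle binding to the CD8+ T cells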
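material = purified 2C TCR transgenic mouse naive CD8+ T cells | controls = Unloaded micro-vesicles (low), QL9 vesicles with 0.7% DMSO (high) | detection = cytometric PE anti-B7-1 and Alexa647 anti-CD8 signals after 1% paraformaldehyde fixation | incubation = binding step 1.5 h, 37 °C, antibody labelling 20 min, ice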
Numbers stand for hits; – = inactive; · = no result shown.

SMILES	Yeast superoxide	S1P3 antag	T cell HTS
COCCn1c(C)cc(C(=O)CN2C(=O)NC3(CCCCCCC3)C2=O)c1C	–	–	0.0
C=CCC1(CC=C)CCCN1C(=O)C1CCC(=O)N(CCc2ccccc2)C1 (stereo not given)	–	·	66
C[C@@H]1CN([C@H](C)CO)C(=O)c2cccc(NS(=O)(=O)c3ccccc3)c2O[C@H]1CN(C)C	–	·	–
COC(=O)c1c(NC(=O)COC(=O)c2ccccn2)sc(C)c1C	–	·	–
N#CCCN(C(=O)COC(=O)C1CCN(S(=O)(=O)c2ccc3c(c2)OCCO3)CC1)c1ccccc1	–	·	–
CCn1c(CNC(=O)Cc2ccc(OC)cc2)nnc1SCC(=O)Nc1nccs1	–	60	–
NC(=O)NC(=O)C(Nc1ccc(N2CCCCC2)cc1)c1ccccc1 (stereo not given)	–	·	–
CCCCCN(C(=O)CCC(=O)OCc1ccccc1C)c1c(N)n(CCCC)c(=O)[nH]c1=O	–	·	–
O=C(CCC(=O)Nc1ccccc1Cl)NN=C1CCCC1	–	·	–
COC(=O)c1c(NC(=O)COC(=O)c2ccc(Cl)nc2)sc(C)c1C	–	·	49
COc1ccc(/C=C/C(=O)NC(=S)NNC(=O)Cc2cccs2)cc1OC	–	·	–
CC1(C)Cc2ccccc2C(Nn2cnnc2)=N1	–	–	–
COc1ccc(C(=O)SC2=NCCS2)cc1OC	–	–	–
CCc1ccc(NC(=O)c2nc(S(=O)(=O)Cc3ccccc3)ncc2Cl)cc1	–	·	–
Cc1ccc(C)c(C(=O)CN2C(=O)CCC2=O)c1	–	75	–
O=C(c1ccccc1)N1N=C(c2ccccc2O)CC1c1ccccc1 (stereo not given)	–	·	–
CN(C)c1ccc(C(=O)Nc2nc3c(s2)CCCC3)cc1	–	90	–
CC(=O)Nc1ccc2c(c1)c1ccccc1n2C(C)=O	–	–	–
Cc1ccc(S(=O)(=O)N(CC(=O)Nc2cccnc2)c2ccccc2C)cc1	–	·	–
CC(NC(=O)c1ccc(F)cc1F)C1CC2CCC1C2 (stereo not given)	–	·	–
CCOc1ccc(NC(=O)Nc2cc(OCC(F)(F)F)cc(OCC(F)(F)F)c2)cc1	–	–	–
O=C(Cn1c(NCCCCl)nc2ccccc21)c1ccccc1	–	·	–
C[C@H](CO)N1C[C@H](C)[C@@H](CN(C)C)Oc2c(NS(=O)(=O)c3ccccc3)cccc2C1=O	–	·	0.0
CC1CCc2c(sc(NC(=O)Cn3nc(C(F)(F)F)c4c3CCCCC4)c2C#N)C1 (stereo not given)	–	·	0.0
Cc1ccc(NC(=O)[C@H](C)NC(=O)C2CCN(C(=O)[C@@H](N)CC(C)C)CC2)cc1	–	·	–
SMILES	Yeast superoxide	S1P3 antag	T cell HTS
COc1cc(/C=C/[N+](=O)[O-])ccc1OC(=O)/C=C/c1ccc(F)cc1	–	·	–
COC(=O)c1ccccc1N1C(=O)C2C(C1=O)C1C=CC2C12CC2 (stereo not given)	57	–	–
C[C@H](CO)N1C[C@H](C)[C@@H](CN(C)C(=O)Nc2ccccc2)Oc2ccc(NS(=O)(=O)c3ccccc3)cc2C1=O	–	·	–
C=CC(C)(C)c1c(O)c(CC=C(C)C)c(O)c2c(=O)c3ccc(O)c(O)c3oc12	–	·	32
COC(=O)c1ccc(COc2ccc(-c3nnn(CC(N)=O)n3)cc2)cc1	–	–	0.0
CCOC(=O)c1cccnc1SCC(=O)N(CC)c1cccc(C)c1	–	·	–
COc1ccc(CN(CCC#N)C(=S)NC(=O)c2ccccc2)cc1	–	·	–
C=C1CCN(c2ccc(C(=O)NCCC)cc2[N+](=O)[O-])CC1	–	·	–
C=CC(C)(C)c1c2occc2c(O)c2ccc(=O)oc12	–	·	–
COc1ccc(N(CC(=O)NCC2CCCO2)S(=O)(=O)c2ccccc2)cc1OC (stereo not given)	–	·	–
C[C@H](CCC(=O)O)[C@H]1CC[C@H]2[C@@H]3CC[C@@H]4C[C@H](O)CC[C@]4(C)[C@H]3CC[C@]12C	–	·	–
O=C(NCc1ccc(Cl)cc1)C1CCN(c2cnccn2)CC1	–	–	–
CC(C)NC(=O)N(C)C[C@H]1Oc2ccc(NS(=O)(=O)c3ccccc3)cc2C(=O)N([C@H](C)CO)C[C@H]1C	–	·	62
CCn1c(SCC(=O)c2ccc(O)c(O)c2)nnc1-c1ccccc1OC	–	74	–
C=CCC1(CC=C)CCCN1C(=O)C1CCC(=O)N(CCc2ccc(OC)cc2)C1 (stereo not given)	–	·	–
CC(=O)Nc1ccc(S(=O)(=O)NNc2cccc(C)c2)cc1	–	·	–
CCCCSc1nnc(-c2c[nH]c3ccccc23)n1C	–	101	–
